Source: ChEMBL document CHEMBL4270636, “5'-Chloro-2,2'-dihydroxychalcone and related flavanoids as treatments for prostate cancer” (Eur J Med Chem, 2018)
The source made the active and inactive calls. The rule behind the calls is not given here.

What was measured:
Androgen receptor = biological target: T1, Androgen receptor (Homo sapiens, UniProt P10275); assay: Antagonist activity at AR in human LNCAP cells assessed as reduction in DHT-induced transcriptional activation after 24 hrs by luciferase reporter gene assay; format: cell-based
T1 sequence (P10275 whole entry): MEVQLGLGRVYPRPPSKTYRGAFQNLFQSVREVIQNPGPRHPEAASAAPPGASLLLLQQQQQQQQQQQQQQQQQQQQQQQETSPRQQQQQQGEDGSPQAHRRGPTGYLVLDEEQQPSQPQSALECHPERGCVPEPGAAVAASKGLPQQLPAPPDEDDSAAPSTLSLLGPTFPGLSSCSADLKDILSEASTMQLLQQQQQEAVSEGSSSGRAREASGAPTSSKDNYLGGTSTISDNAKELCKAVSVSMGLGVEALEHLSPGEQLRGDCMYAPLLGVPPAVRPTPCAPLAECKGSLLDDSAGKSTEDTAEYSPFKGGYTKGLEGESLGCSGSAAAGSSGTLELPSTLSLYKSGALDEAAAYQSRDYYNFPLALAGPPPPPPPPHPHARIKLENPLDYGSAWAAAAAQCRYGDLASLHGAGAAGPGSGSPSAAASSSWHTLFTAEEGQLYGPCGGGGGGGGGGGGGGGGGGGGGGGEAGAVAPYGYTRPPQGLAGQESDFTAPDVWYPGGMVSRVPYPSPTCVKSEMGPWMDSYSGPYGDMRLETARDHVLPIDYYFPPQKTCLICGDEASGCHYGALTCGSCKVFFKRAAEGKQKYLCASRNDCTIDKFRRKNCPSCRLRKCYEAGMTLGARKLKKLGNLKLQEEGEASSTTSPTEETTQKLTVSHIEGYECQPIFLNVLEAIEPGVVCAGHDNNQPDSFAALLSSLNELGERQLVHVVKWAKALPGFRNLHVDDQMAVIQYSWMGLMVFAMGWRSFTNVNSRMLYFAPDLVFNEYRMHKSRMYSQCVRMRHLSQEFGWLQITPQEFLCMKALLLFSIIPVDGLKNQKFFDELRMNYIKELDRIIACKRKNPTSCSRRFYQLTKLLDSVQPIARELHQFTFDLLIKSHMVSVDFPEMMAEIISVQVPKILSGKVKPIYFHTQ

LNCaP [1] = assay: Antiproliferative activity against human LNCAP cells assessed as reduction in cell growth treated every 2 days for 4 days by hemocytometry; format: functional, cell-based
DU-145 = assay: Antiproliferative activity against human DU145 cells assessed as reduction in cell growth treated every 2 days for 4 days by hemocytometry; format: functional, cell-based
PC-3 [2] = assay: Antiproliferative activity against human PC3 cells assessed as reduction in cell growth treated every 2 days for 4 days by hemocytometry; format: functional, cell-based
MDA-MB-231 = assay: Antiproliferative activity against human MDA-MB-231 cells assessed as reduction in cell growth after 72 hrs by sulforhodamine B assay; format: functional, cell-based; details: MDA-MB-231, 72 h
[3] = Antiproliferative activity against human KBVIN cells assessed as reduction in cell growth after 72 hrs by sulforhodamine B assay; format: functional, cell-based
PC-3 [4] = assay: Cell cycle arrest in human PC3 cells assessed as accumulation at G2/M phase at 200 nM after 24 hrs by propidium iodide staining based flow cytometry; format: functional
LNCaP [5] = assay: Antiproliferative activity against human LNCAP cells assessed as reduction in cell growth at 10 uM treated every 2 days for 4 days by hemocytometry; format: functional, cell-based
Homo sapiens = species: Homo sapiens; assay: Antiproliferative activity against human LNCaP-SF cells assessed as reduction in cell growth at 10 uM treated every 2 days for 4 days by hemocytometry; format: functional, cell-based
Outline: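 LNCaP-SF castration-resistant subline cultured 4 days with compound at stated concentrations, with or without 0.1 nM DHT; growth assessed by cell counting.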

[6] = test system: Androgen receptor (Homo sapiens), P10275 [UNDEFINED MUTATION]; details: at 3 to 10 µM
[7] = biological target: T2, Androgen receptor (Homo sapiens) (UniProt P10275); assay: Antagonist activity at AR (unknown origin) expressed in human PC3 cells assessed as reduction in DHT-induced transcriptional activation at 3 to 10 uM after 24 hrs by luciferase reporter gene assay; format: cell-based
T2 sequence (whole entry): T1 sequence (P10275 whole entry)
Outline: (§1)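 PC-3 cells (AR-negative) co-transfected with wild-type or AR-V7 expression vector plus PSA promoter-luciferase reporter (pGL3PSAp-5.8, 0.5 ug/well); seeded 50,000/well, transfected after 24 h, treated with compounds ± 1 nM DHT for 24 h from 24 h post-transfection; lysed cells read for luciferase activity by luminometer.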

[8] = biological target: T2, Androgen receptor (Homo sapiens); assay: Antagonist activity at AR in human LNCAP cells assessed as reduction in DHT-induced cell growth at 1 to 3 uM treated for every 2 days for 4 days by hemocytometry; format: cell-based
[9] = Antiproliferative activity against human DU145-TxR cells assessed as reduction in cell growth treated every 2 days for 4 days by hemocytometry; format: functional, cell-based
[10] = test system: Androgen receptor (Homo sapiens), P10275 [UNDEFINED MUTATION]; assay: Antagonist activity at AR V7 mutant (unknown origin) expressed in human PC3 cells assessed as reduction in DHT-induced transcriptional activation after 24 hrs by luciferase reporter gene assay; format: cell-based; outline: as §1
KB = assay: Antiproliferative activity against human KB cells assessed as reduction in cell growth after 72 hrs by sulforhodamine B assay
[11] = Antiproliferative activity against human DU145/TxR/CxR cells assessed as reduction in cell growth treated every 2 days for 4 days by hemocytometry; format: functional, cell-based; details: DU-145
PC-3 [12] = assay: Cell cycle arrest in human PC3 cells assessed as accumulation at Sub-G1 phase at 2 times IC50 after 24 to 48 hrs by propidium iodide staining based flow cytometry; format: functional
A549 [13] = assay: Antiproliferative activity against human A549 cells assessed as reduction in cell growth after 72 hrs by sulforhodamine B assay; details: A549, 72 h
PC-3 [14] = assay: Antitumor activity against human PC3 cells xenografted in C.B-17 SCID mouse assessed as tumor growth inhibition at 30 mg/kg, ip administered every 4 days measured during compound dosing; format: functional, organism-based
Outline: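 Male C.B-17 scid mice (purchased at 7 weeks) given 2.0×10⁶ PC-3 cells in 50% matrigel subcutaneously on dorsal side at 8 weeks; at ~50 mm³ tumor, randomized into groups of 5, dosing from second day at 30 mg/kg i.p. every 4 days; tumor volume and body weight followed; mean ± SD.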

[15] = Antiproliferative activity against human PC3/TxR/CxR cells assessed as reduction in cell growth treated every 2 days for 4 days by hemocytometry; format: functional, cell-based
A549 [16] = assay: Cell cycle arrest in human A549 cells assessed as accumulation at Sub-G1 phase at 3 times IC50 after 24 to 48 hrs by propidium iodide staining based flow cytometry; format: functional
A549 [17] = assay: Cell cycle arrest in human A549 cells assessed as accumulation at G2/M phase at 3 times IC50 after 24 to 48 hrs by propidium iodide staining based flow cytometry; format: functional
MCF7 = assay: Antiproliferative activity against human MCF7 cells assessed as reduction in cell growth after 72 hrs by sulforhodamine B assay; details: MCF7, 72 h
[18] = Antiproliferative activity against human PC3-TxR cells assessed as reduction in cell growth treated every 2 days for 4 days by hemocytometry; format: functional, cell-based

O=C1CC(c2ccccc2O)Oc2cc(O)cc(O)c21 (stereo unspecified)
IC50 (Androgen receptor): > 10 µM

COc1ccc(O)c(C(=O)/C=C/c2ccccc2OC)c1
IC50 (LNCaP [1]): 7.25 µM
IC50 (DU-145): > 10 µM
IC50 (Androgen receptor): < 1 µM
IC50 (PC-3 [2]): 7.33 µM

COc1cc(/C=C/C(=O)c2cc(Cl)ccc2O)ccc1O
IC50 (Androgen receptor): 5.95 µM

COc1ccc(/C=C/C(=O)c2cc(Cl)ccc2O)cc1OC
IC50 (Androgen receptor): 5.25 µM

COc1ccccc1/C=C/C(=O)c1cc(I)ccc1O
IC50 (Androgen receptor): 1.72 µM

COCOc1ccccc1/C=C/C(=O)c1cc(F)ccc1O
IC50 (Androgen receptor): > 10 µM

CC(=O)O[C@H]1C(=O)[C@@]2(C)[C@H]([C@H](OC(=O)c3ccccc3)[C@]3(O)C[C@H](OC(=O)[C@H](O)[C@@H](NC(=O)c4ccccc4)c4ccccc4)C(C)=C1C3(C)C)[C@]1(OC(C)=O)CO[C@@H]1C[C@@H]2O [PACLITAXEL]
IC50 (MDA-MB-231): 0.0096 µM
IC50 [3]: 1.73 µM

COc1ccc(/C=C\c2cc(OC)c(OC)c(OC)c2)cc1O
Activity (PC-3 [4]): Active

COc1ccc2c(c1)OC(c1ccccc1O)CC2=O (stereo unspecified)
IC50 (Androgen receptor): > 10 µM

CCOc1ccccc1/C=C/C(=O)c1cc(Br)ccc1O
IC50 (Androgen receptor): 5.27 µM

O=C(/C=C/c1ccccc1O)c1cc(F)ccc1O
IC50 (Androgen receptor): 1.42 µM

O=C(/C=C/c1ccccc1)c1cc(Cl)ccc1O
IC50 (Androgen receptor): 1.51 µM

CCCOc1ccccc1/C=C/C(=O)c1cc(Br)ccc1O
IC50 (Androgen receptor): 3.96 µM

CNC(=O)c1ccc(N2C(=S)N(c3ccc(C#N)c(C(F)(F)F)c3)C(=O)C2(C)C)cc1F
Activity (LNCaP [5]): inactive

O=C(/C=C/c1ccccc1O)c1cc(Br)ccc1O
IC50 (Androgen receptor): 8.69 µM

O=C1CC(c2ccccc2O)Oc2ccc(Cl)cc21 (stereo unspecified)
IC50 (Androgen receptor): 1.68 µM

O=C(/C=C/c1ccccc1O)c1cc(Br)cc(Br)c1O
IC50 (Androgen receptor): 2.87 µM

COc1ccccc1/C=C/C(=O)c1cc(F)ccc1O
IC50 (Androgen receptor): 5.01 µM

O=C1CC(c2ccccc2O)Oc2ccc(Br)cc21 (stereo unspecified)
IC50 (Androgen receptor): 1.77 µM

COc1ccc2c(c1)C(=O)CC(c1ccccc1OC)O2 (stereo unspecified)
IC50 (Androgen receptor): > 10 µM

O=C(/C=C/c1ccc2c(c1)OCO2)c1cc(Cl)ccc1O
IC50 (Androgen receptor): 4.36 µM

CC(C)Oc1ccccc1/C=C/C(=O)c1cc(Br)ccc1O
IC50 (LNCaP [1]): 4.2 µM
IC50 (DU-145): 5.03 µM
IC50 (Androgen receptor): < 1 µM
IC50 (PC-3 [2]): 4.16 µM

O=C1CC(c2ccccc2O)Oc2ccccc21 (stereo unspecified) [2'-HYDROXY-FLAVANONE]
Activity (Homo sapiens): Active
inhibition [6]: inactive
IC50 (LNCaP [1]): 5.45 µM
IC50 (DU-145): 4.11 µM
inhibition [7]: Active
Activity [8]: Active
IC50 (Androgen receptor): < 1 µM
Activity (LNCaP [5]): Active
IC50 (PC-3 [2]): 2.56 µM

COc1ccccc1/C=C/C(=O)c1cc(Cl)ccc1O
IC50 (Androgen receptor): > 10 µM

COc1ccc2oc(-c3ccccc3OC)cc(=O)c2c1
IC50 (Androgen receptor): 6.19 µM

O=C1CC(c2ccccc2O)Oc2ccc(I)cc21 (stereo unspecified)
IC50 (Androgen receptor): 4.26 µM

COc1ccccc1/C=C/C(=O)c1ccccc1O
IC50 (Androgen receptor): 3.5 µM

O=C1CC(c2ccccc2O)Oc2cc(O)ccc21 (stereo unspecified)
IC50 (Androgen receptor): > 10 µM

O=C1CC(c2ccccc2O)Oc2ccc(O)cc21 (stereo unspecified)
IC50 (Androgen receptor): 2.73 µM

COc1ccccc1/C=C/C(=O)c1cc(Br)ccc1O
Activity (Homo sapiens): Active
IC50 [9]: 4.47 µM
inhibition [10]: Dose-dependent effect
IC50 (KB): 16.2 µM
IC50 [11]: 5.16 µM
IC50 (LNCaP [1]): 4.96 µM
IC50 (MDA-MB-231): 9.7 µM
IC50 (DU-145): 6.13 µM
Activity (PC-3 [12]): Active
inhibition [7]: Active
Activity [8]: Active
IC50 (A549 [13]): 8.5 µM
TGI (PC-3 [14]): inactive
IC50 [15]: 3.73 µM
Activity (A549 [16]): inactive
Activity (A549 [17]): Active
IC50 (MCF7): 14.1 µM
IC50 (Androgen receptor): < 1 µM
IC50 [3]: 11.1 µM
IC50 [18]: 3.76 µM
Activity (LNCaP [5]): Active
IC50 (PC-3 [2]): 1.84 µM

O=C1CC(c2ccccc2O)Oc2c(Br)cc(Br)cc21 (stereo unspecified)
IC50 (Androgen receptor): 3.57 µM

O=C(/C=C/c1ccc(O)cc1)c1cc(Cl)ccc1O
IC50 (Androgen receptor): 5.92 µM

O=c1cc(-c2ccccc2O)oc2ccccc12
IC50 (LNCaP [1]): > 10 µM
IC50 (Androgen receptor): < 1 µM

O=C(/C=C/c1ccccc1O)c1cc(I)ccc1O
IC50 (Androgen receptor): 1.64 µM
